Data on 23 compounds can be found in ChEMBL document CHEMBL1145747, “Potent inhibition of NTPase/helicase of the West Nile Virus by ring-expanded ("fat") nucleoside analogues” (J Med Chem, 2003).

Molecules are shown by their SMILES. ≈ marks a conversion by molar mass, not a printed value.

Test [1] deals with T1, ATP-dependent RNA helicase SUPV3L1, mitochondrial (Homo sapiens, UniProt Q8IYB8).
T1 sequence (Q8IYB8 whole entry): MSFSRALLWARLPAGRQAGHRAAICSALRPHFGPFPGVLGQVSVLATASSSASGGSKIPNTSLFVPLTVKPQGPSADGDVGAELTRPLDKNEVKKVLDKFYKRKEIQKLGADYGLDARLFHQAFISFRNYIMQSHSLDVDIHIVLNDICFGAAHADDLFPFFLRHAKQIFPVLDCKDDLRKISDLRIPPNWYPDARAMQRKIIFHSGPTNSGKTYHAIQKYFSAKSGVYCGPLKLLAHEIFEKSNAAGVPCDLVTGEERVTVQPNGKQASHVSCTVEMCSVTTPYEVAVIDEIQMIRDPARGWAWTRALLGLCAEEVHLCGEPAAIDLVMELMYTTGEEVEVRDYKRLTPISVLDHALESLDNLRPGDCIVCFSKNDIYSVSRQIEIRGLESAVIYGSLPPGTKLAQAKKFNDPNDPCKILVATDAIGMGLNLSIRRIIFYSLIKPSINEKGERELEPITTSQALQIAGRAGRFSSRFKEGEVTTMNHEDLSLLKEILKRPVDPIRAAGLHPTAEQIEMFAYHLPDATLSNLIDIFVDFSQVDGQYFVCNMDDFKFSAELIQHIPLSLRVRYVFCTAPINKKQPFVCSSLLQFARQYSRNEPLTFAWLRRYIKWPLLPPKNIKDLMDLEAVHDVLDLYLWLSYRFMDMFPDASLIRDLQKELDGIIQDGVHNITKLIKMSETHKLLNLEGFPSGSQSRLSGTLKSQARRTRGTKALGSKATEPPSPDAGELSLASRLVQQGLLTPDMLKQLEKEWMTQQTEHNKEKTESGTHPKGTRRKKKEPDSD
Kind of test: Inhibitory activity determined against human Suv3 helicase using DNA as substrate. The procedure, abridged: (§1)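 Human Suv3(Δ1-159), expressed in E. coli from pQE60, 0.2 pmol per assay. Substrate: partially hybridized 32P-labelled DNA or RNA duplex (per line), 4.7 pM nucleotide base. Run with ATP at its Km of 4.2 µM in Tris/HCl pH 7.5 with MgCl2, 30 min at 30 °C. Released strand separated by TBE-PAGE and quantified by 32P counting. IC50 is 50% of control unwinding; representative of three experiments.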

Test [2] relates to West Nile virus. As to the kind of experiment: Inhibitory activity determined against west nile virus (WNV) NTPase/helicase (NTPase/helicase Non structural protein 3) using DNA as substrate. The test is classed as functional. The gist of the method: (§2)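 WNV NTPase/helicase (2 pmol), purified from culture medium of virus-infected Vero E6 cells, unwinding a partially hybridized 32P 5'-labelled duplex (26-mer release strand on 40-mer template; DNA or RNA per line, 4.7 pM nucleotide base). Conditions: ATP at Km (9.5 µM), 20 mM Tris/HCl pH 7.5, 2 mM MgCl2, 30 min at 30 °C. Released strand resolved on TBE-PAGE and its radioactivity counted. IC50 is 50% of compound-free unwinding; representative of three independent experiments.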

Test [3] has as its target T1, ATP-dependent RNA helicase SUPV3L1, mitochondrial. As to the kind of experiment: Inhibitory activity against human Suv3 helicase using RNA as substrate. The gist of the method:
as §1

The test system of test [4] is West Nile virus. As to the kind of experiment: Inhibitory activity determined against west nile virus (WNV) NTPase/helicase (NTPase/helicase Non structural protein 3) using RNA as substrate. The test is classed as functional. The procedure, abridged:
as §2

The subject of test [5] is West Nile virus. As to the kind of experiment: Inhibitory activity against west nile virus (WNV) NTPase/helicase (NTPase/helicase Non structural protein 3) using DNA as substrate. It is filed as functional. The procedure, abridged:
as §2

For test [6], the system named is West Nile virus. As to the kind of experiment: Inhibitory activity against west nile virus (WNV) NTPase/helicase (NTPase/helicase Non structural protein 3) using RNA as substrate. The test is classed as functional. The gist of the method:
as §2

Turning to `CCCCCCCCCCCCCCNc1nc(=O)c2ncn([C@@H]3O[C@H](CO)[C@@H](O)C3O)c2c(=O)[nH]1` (single isomer, unassigned), the IC50 (commonly the point on the concentration scale where inhibition reaches its midpoint) in test [1] was 591 µM; with West Nile virus [2], 3 µg/mL (≈ 5.91 µM); in test [3], 59.1 µM; with West Nile virus [4] it was more than 500 µg/mL.

Take `CCCCCCCNc1nc(=O)c2c(ncn2C2O[C@H](CO)[C@@H](O)C2O)c(=O)[nH]1` (single isomer, unassigned): in the test on West Nile virus [2], the IC50 was more than 300 µg/mL.

With `CCCCCCCCCCCCCCCCNc1nc(=O)c2ncn([C@@H]3O[C@H](CO)[C@@H](O)C3O)c2c(=O)[nH]1` (single isomer, unassigned), the IC50 in test [1] was more than 933 µM; in the test on West Nile virus [2] it was 250 µg/mL (≈ 467 µM); in test [3], 56 µM; in the test with West Nile virus [4], 500 µg/mL (≈ 933 µM).

In the case of `CCCCCCCCCCCCNc1nc(O)c2ncnc-2c(O)n1`, the IC50 was more than 1440 µM in test [1], more than 500 µg/mL in the test with West Nile virus [2], more than 1440 µM in test [3] and more than 500 µg/mL in the test with West Nile virus [4].

As to `O=c1nc(NCCCc2ccccc2)[nH]c(=O)c2c1ncn2C1O[C@H](CO)[C@@H](O)C1O` (single isomer, unassigned), the IC50 in the test with West Nile virus [2] was more than 500 µg/mL.

For the compound `CCCCCCCCCCCCNc1nc(=O)c2c(ncn2Cc2ccc(OC)cc2)c(=O)[nH]1`, the IC50 in test [1] was more than 1070 µM; in the test with West Nile virus [2] it was 5 µg/mL (≈ 10.7 µM); in test [3], more than 1070 µM; with West Nile virus [4], 1 µg/mL (≈ 2.14 µM).

In turn, `CCCCCNc1nc(=O)c2c(ncn2C2O[C@H](CO)[C@@H](O)C2O)c(=O)[nH]1` (single isomer, unassigned) had an IC50 in the test on West Nile virus [2] of more than 300 µg/mL.

Take `CCCCCCCCNc1nc(=O)c2ncn([C@@H]3O[C@H](CO)[C@@H](O)C3O)c2c(=O)[nH]1` (single isomer, unassigned): the IC50 with West Nile virus [2] was more than 300 µg/mL.

The compound `CCCNc1nc(=O)c2c(ncn2C2O[C@H](CO)[C@@H](O)C2O)c(=O)[nH]1` (single isomer, unassigned) came in with an IC50 with West Nile virus [2] of more than 300 µg/mL.

For `CCCCCCNc1nc(=O)c2c(ncn2C2O[C@H](CO)[C@@H](O)C2O)c(=O)[nH]1` (single isomer, unassigned), the IC50 in the test with West Nile virus [2] is more than 300 µg/mL.

In the case of `CCCCNc1nc(=O)c2c(ncn2C2O[C@H](CO)[C@@H](O)C2O)c(=O)[nH]1` (single isomer, unassigned), the IC50 in the test on West Nile virus [2] is more than 300 µg/mL.

Regarding `CCCCCCCCCCNc1nc(=O)c2ncn([C@@H]3O[C@H](CO)[C@@H](O)C3O)c2c(=O)[nH]1` (single isomer, unassigned), the IC50 in test [1] is more than 1110 µM; in the test on West Nile virus [2], 30 µg/mL (≈ 66.4 µM); in test [3] it was 1110 µM; in the test with West Nile virus [4], 300 µg/mL (≈ 664 µM).

Consider `O=c1nc(NCCCCc2ccccc2)[nH]c(=O)c2c1ncn2C1O[C@H](CO)[C@@H](O)C1O` (single isomer, unassigned), for which the concentration for half-maximal inhibition (IC50) in the test on West Nile virus [2] was more than 500 µg/mL.

`O=c1nc(NCc2ccccc2)[nH]c(=O)c2c1ncn2C1O[C@H](CO)[C@@H](O)C1O` (single isomer, unassigned) displayed an IC50 with West Nile virus [2] of more than 500 µg/mL.

`CCCCCCCCCCCCNc1nc(=O)c2ncn([C@@H]3O[C@H](CO)[C@@H](O)C3O)c2c(=O)[nH]1` (single isomer, unassigned): the IC50 in test [1] was more than 1040 µM; in the test on West Nile virus [2], 1 µg/mL (≈ 2.09 µM); in test [3], 313 µM; in the test on West Nile virus [4] it was 10 µg/mL (≈ 20.9 µM).

For the compound `CNc1nc(=O)c2c(ncn2C2O[C@H](CO)[C@@H](O)C2O)c(=O)[nH]1` (single isomer, unassigned), in the test with West Nile virus [2], the IC50 was more than 300 µg/mL.

In the test with West Nile virus [2], `O=c1nc(NCCc2ccccc2)[nH]c(=O)c2c1ncn2C1O[C@H](CO)[C@@H](O)C1O` (single isomer, unassigned) had an IC50 of more than 500 µg/mL.

Consider `CCCCCCCCCCCCNc1nc(=O)c2c(ncn2[C@@H]2C[C@H](O)[C@@H](CO)O2)c(=O)[nH]1`, for which the IC50 in test [1] is 539 µM; in the test on West Nile virus [2] it was 3 µg/mL (≈ 6.47 µM); in test [3], 324 µM; in the test with West Nile virus [4], 100 µg/mL (≈ 216 µM).

In the case of `O=c1nc(Nc2ccccc2)[nH]c(=O)c2c1ncn2C1O[C@H](CO)[C@@H](O)C1O` (single isomer, unassigned), the IC50 in test [1] and in test [3] was more than 1290 µM throughout. The ED200 was determined as 300 µg/mL with West Nile virus [5] and 100 µg/mL with West Nile virus [6].

`CCCCCCCCCCCCCCCCCCNc1nc(=O)c2ncn([C@@H]3O[C@H](CO)[C@@H](O)C3O)c2c(=O)[nH]1` (single isomer, unassigned): the IC50 was more than 887 µM in test [1], 5 µg/mL (≈ 8.87 µM) in the test on West Nile virus [2], 53.2 µM in test [3] and 100 µg/mL (≈ 177 µM) in the test with West Nile virus [4].

For `CCCCCCCCCCCCNc1nc(=O)c2c(ncn2[C@H]2C[C@H](O)[C@@H](CO)O2)c(=O)[nH]1`, the IC50 in test [1] was 6.47 µM; in the test with West Nile virus [2], 3 µg/mL (≈ 6.47 µM); in test [3] it was more than 1080 µM; with West Nile virus [4] it was 1.5 µg/mL (≈ 3.24 µM).

`CN(C)c1nc(=O)c2c(ncn2C2O[C@H](CO)[C@@H](O)C2O)c(=O)[nH]1` (single isomer, unassigned) came in with an IC50 with West Nile virus [2] of more than 300 µg/mL.

Turning to `CCNc1nc(=O)c2c(ncn2C2O[C@H](CO)[C@@H](O)C2O)c(=O)[nH]1` (single isomer, unassigned), the IC50 with West Nile virus [2] was more than 300 µg/mL.
